These results are taken from ChEMBL document CHEMBL3272174, “Molecular structural effects involved in the interaction of quinolinemethanolamines with DNA. Implications for antimalarial action” (1977).

Molecules are shown by their SMILES. The source made the active and inactive calls.

The subject of experiment [1] is Calf thymus DNA. The experiment can be described thus: Binding affinity to sonicated calf thymus DNA by viscometric titrations. It counts as nucleic-acid assay. The conditions noted are these: Bos taurus. The method, boiled down:
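Sonicated calf thymus DNA (1.0-3.0 mL) titrated with small aliquots of concentrated drug stock in a semimicro Ubbelohde dilution viscometer at 25 °C, in standard buffer. Volume change stayed at or below 3%, and DNA dilution was corrected. Reduced specific viscosity ratio plotted against drug/nucleotide molar ratio.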

Experiment [2] has as its system Calf thymus DNA. In words: Binding affinity to calf thymus DNA assessed as melting temperature at 10^-5 M by thermal denaturation assay. It counts as nucleic-acid assay. The conditions noted are these: Bos taurus. In a few lines: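 Thermal melting of dialyzed calf thymus DNA (10^-4 M nucleotide) with drug at 10^-5 M, in standard phosphate/EDTA buffer at pH 7.0. Absorbance followed against temperature in 1.0-cm stoppered quartz cuvettes, with temperature monitored by a cell-block thermistor.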

Experiment [3] concerns Escherichia coli. The experiment can be described thus: Binding affinity to closed circular superhelical Escherichia coli ColE1 DNA by viscometric titrations.
Experiment [4] concerns Plasmodium berghei. The experiment can be described thus: Antimalarial activity against Plasmodium berghei infected in mouse assessed as increase in mean survival time at 80 to 640 mg/kg measured after 60 days post infection relative to control. It counts as functional, organism-based.
The subject of experiment [5] is Calf thymus DNA. The experiment can be described thus: Binding affinity to sonicated calf thymus DNA at 10^-3 M by spectroscopy. The class given is nucleic-acid assay. The conditions noted are these: Bos taurus. In a few lines:
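Difference spectra: sonicated calf thymus DNA (2.3×10^-3 M) and drug (3.5×10^-4 M) in standard pH 7.0 phosphate/EDTA buffer were loaded in separate compartments of 10-mm tandem cells to set a baseline. Equal volumes were then mixed and read against the separated solutions.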

The subject of experiment [6] is Escherichia coli. The experiment can be described thus: Inhibition of Escherichia coli RNA polymerase assessed as reduction in RNA transcription at compound/DNA molar ratio of 1.
Experiment [7] deals with Calf thymus DNA. In words: Binding affinity to calf thymus DNA assessed as melting temperature at 10^-4 M by thermal denaturation assay. The class given is nucleic-acid assay. The conditions noted are these: Bos taurus. The method, boiled down:
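Calf thymus DNA dissolved in standard buffer (3.8×10^-3 M NaH2PO4, 5×10^-4 M EDTA, pH 7.0, ionic strength 0.0095) and dialyzed against it. Thermal denaturation: DNA at 10^-4 M (nucleotide equivalents), drug at 10^-4 M. Absorbance recorded as a function of temperature in stoppered 1.0-cm quartz cuvettes, with a thermistor in the cell block.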

The subject of experiment [8] is Plasmodium berghei. The experiment can be described thus: Antimalarial activity against Plasmodium berghei infected in mouse assessed as increase in mean survival time at 40 mg/kg measured after 60 days post infection relative to control. It counts as functional. The method, boiled down: (§1)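 Tested at Walter Reed Army Institute of Research (communicated data) in mice infected with P. berghei. Five mice per test. Read-out is the increase in mean survival time (ΔMST, days) over the control group. Activity is defined as ΔMST above 6.1 days. Cure (C) is scored when at least one of the five mice survives to 60 days postinfection.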

Experiment [9] deals with Plasmodium berghei. In words: Antimalarial activity against Plasmodium berghei infected in mouse assessed as increase in mean survival time at 80 mg/kg measured after 60 days post infection relative to control. It counts as functional. In a few lines: as §1
Experiment [10] has as its system Plasmodium berghei. In words: Antimalarial activity against Plasmodium berghei infected in mouse assessed as increase in mean survival time at 160 mg/kg measured after 60 days post infection relative to control. The class given is functional. In a few lines:
as §1

The subject of experiment [11] is Plasmodium berghei. In words: Antimalarial activity against Plasmodium berghei infected in mouse assessed as increase in mean survival time at 320 mg/kg measured after 60 days post infection relative to control. The class given is functional. In a few lines: as §1
The test system of experiment [12] is Plasmodium berghei. The experiment can be described thus: Antimalarial activity against Plasmodium berghei infected in mouse assessed as increase in mean survival time at 640 mg/kg measured after 60 days post infection relative to control. It counts as functional. The method, boiled down:
as §1

Regarding `CCN(CC)CCCC(C)Nc1c2ccc(Cl)cc2nc2ccc(OC)cc12` (configuration not stated), the result with Calf thymus DNA [1] and in the experiment with Escherichia coli [3] was Active. Further, the midpoint of thermal melting (Tm) in the experiment with Calf thymus DNA [2] worked out at 88 °C.

As for `O[C@@H](c1cc(C(F)(F)F)nc2c(C(F)(F)F)cccc12)[C@H]1CCCCN1` (relative stereo), the outcome with Plasmodium berghei [4] and in the experiment with Calf thymus DNA [5] was Active. Further, the result with Calf thymus DNA [1], with Escherichia coli [6] and in the experiment with Escherichia coli [3] was inactive. In addition, the Tm in the experiment on Calf thymus DNA [7] stood at 63 °C.

For the molecule `C=C[C@H]1CN2CC[C@H]1C[C@H]2[C@H](O)c1ccnc2ccc(OC)cc12`, the result in the experiment on Calf thymus DNA [5] and in the experiment on Calf thymus DNA [1] was Active. The Tm in the experiment with Calf thymus DNA [7] came out at 66.3 °C.

With `COc1cccc2c1C(=O)c1c(O)c3c(c(O)c1C2=O)C[C@@](O)(C(C)=O)C[C@@H]3O[C@H]1C[C@H](N)[C@H](O)[C@H](C)O1`, in the experiment with Escherichia coli [6], the outcome was Active.

In the case of `NC(=O)c1cc(C(O)C2CCCCN2)c2cccc(C(F)(F)F)c2n1` (configuration not stated), the “fold change (FC)” value in the experiment with Plasmodium berghei [8] was found to be 0.3; in the experiment on Plasmodium berghei [9] it was 0.3; in the experiment with Plasmodium berghei [10], 0.5; in the experiment with Plasmodium berghei [11], 0.7; in the experiment on Plasmodium berghei [12], 7.9. Moreover, the result in the experiment on Calf thymus DNA [5] and in the experiment with Calf thymus DNA [1] was Active. The Tm in the experiment with Calf thymus DNA [7] is 64.9 °C. In addition, the outcome with Escherichia coli [3] was inactive.

In the case of `CCN(CC)CCCC(C)Nc1ccnc2cc(Cl)ccc12` (configuration not stated), in the experiment on Calf thymus DNA [1], the result was Active. Further, the midpoint of thermal melting (Tm) in the experiment with Calf thymus DNA [2] stood at 75 °C. For the same molecule, in the experiment on Escherichia coli [3], the outcome was inactive.

Regarding `OC(c1cc(C(F)(F)F)nc2c(F)cccc12)C1CCCCN1` (configuration not stated), the “fold change (FC)” value is given as 4.1 in the experiment with Plasmodium berghei [9] and 7.1 in the experiment on Plasmodium berghei [11]. For the same molecule, the result with Calf thymus DNA [5] was Active. For the same molecule, the outcome in the experiment with Calf thymus DNA [1] and with Escherichia coli [3] was inactive. Moreover, the Tm in the experiment with Calf thymus DNA [7] was found to be 61.5 °C.

Regarding `NCCCCN`, the outcome in the experiment with Escherichia coli [3] was inactive.

The Tm is the temperature at which the thermal transition is half complete.
